Values after ≈ are worked out from the molar mass of the structure shown.
Tests used:
[1] = Antitumor activity against mouse EAC cells assessed as non viable cells at 10 ug/mL after 2 hrs by trypan blue exclusion test; assay type: functional, Ehrlich
Outline: (§1)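 Cells came from the ascitic fluid of preinoculated female Swiss albino mice and were suspended in medium with glutamine, fetal calf serum and antibiotics. Compound from DMSO dilutions was added as 0.1 mL, equal to the stated µg level, to medium plus 0.1 mL cell suspension (2 × 10^6). After 2 h at 37 °C, the percentage of non-viable cells was counted by trypan blue exclusion.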

[2] = Antitumor activity against mouse EAC cells assessed as non viable cells at 50 ug/mL after 2 hrs by trypan blue exclusion test; assay type: functional, Ehrlich; outline: as §1
[3] = Antitumor activity against mouse EAC cells assessed as non viable cells at 25 ug/mL after 2 hrs by trypan blue exclusion test; assay type: functional, Ehrlich; outline: as §1
[4] = Antitumor activity against mouse EAC cells assessed as non viable cells at 100 ug/mL after 2 hrs by trypan blue exclusion test; assay type: functional, Ehrlich; outline: as §1
[5] = Antitumor activity against mouse EAC cells assessed as non viable cells after 2 hrs by trypan blue exclusion test; assay type: functional, cell-based; conditions: Ehrlich
Outline: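 EAC cells were aspirated from the ascitic fluid of preinoculated female Swiss albino mice and suspended in medium containing glutamine, fetal calf serum, streptomycin and penicillin. Tubes received compound from DMSO dilutions (0.1 mL, corresponding to 100, 50, 25 or 10 µg) plus 0.1 mL cells and were held at 37 °C for 2 h. Non-viable cells were counted by trypan blue exclusion, and IC50 was read from the survival-versus-concentration curve.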

Row | Compound | Activity [1] [%] | Activity [2] [%] | Activity [3] [%] | Activity [4] [%] | IC50 [5] [µg/mL]
1 | Cc1ccc(C2C(C#N)=C(N)N(c3ccc(S(N)(=O)=O)cc3)C3=C2C(=O)CCC3)o1 (stereo not given) | 2 | 40 | 10 | 45 | > 100
2 | COc1ccccc1C1C(C#N)=C(N)N(c2ccc(S(N)(=O)=O)cc2)C2=C1C(=O)CCC2 (stereo not given) | 0 | 0 | 0 | 0 | > 100
3 | Cc1ccc(C2C(C#N)=C(N)N(c3ccc(S(N)(=O)=O)cc3)C3=C2C(=O)CCC3)cc1 (stereo not given) | 30 | 50 | 30 | 100 | 50 (≈ 115 µM)
4 | N#CC1=C(N)N(c2ccc(S(N)(=O)=O)cc2)C2=C(C(=O)CCC2)C1c1ccc(O)cc1 (stereo not given) | 90 | 100 | 95 | 100 | 3 (≈ 6.87 µM)
5 | COc1ccc2ccccc2c1C1C(C#N)=C(N)N(c2ccc(S(N)(=O)=O)cc2)C2=C1C(=O)CCC2 (stereo not given) | 40 | 70 | 62 | 80 | 12.5 (≈ 25 µM)
6 | N#CC1=C(N)N(c2ccc(S(N)(=O)=O)cc2)C2=C(C(=O)CCC2)C1c1cccs1 (stereo not given) | 70 | 88 | 80 | 100 | 5 (≈ 11.7 µM)
7 | N#CC1=C(N)N(c2ccc(S(N)(=O)=O)cc2)C2=C(C(=O)CCC2)C1c1ccc([N+](=O)[O-])cc1 (stereo not given) | 85 | 95 | 80 | 100 | 2.5 (≈ 5.37 µM)
8 | N#CC1=C(N)N(c2ccc(S(N)(=O)=O)cc2)C2=C(C(=O)CCC2)C1c1ccco1 (stereo not given) | 0 | 5 | 0 | 10 | > 100
9 | CCOc1cc(C2C(C#N)=C(N)N(c3ccc(S(N)(=O)=O)cc3)C3=C2C(=O)CCC3)ccc1OC (stereo not given) | 50 | 70 | 60 | 100 | 10 (≈ 20.2 µM)
10 | N#CC1=C(N)N(c2ccc(S(N)(=O)=O)cc2)C2=C(C(=O)CCC2)C1c1cccc([N+](=O)[O-])c1 (stereo not given) | 42 | 73 | 50 | 71 | 25 (≈ 53.7 µM)
11 | COc1ccc(C2C(C#N)=C(N)N(c3ccc(S(N)(=O)=O)cc3)C3=C2C(=O)CCC3)cc1 (stereo not given) | 30 | 90 | 50 | 100 | 25 (≈ 55.5 µM)
12 | N#CC1=C(N)N(c2ccc(S(N)(=O)=O)cc2)C2=C(C(=O)CCC2)C1/C=C/c1ccccc1 (stereo not given) | 2 | 40 | 10 | 45 | > 100
13 | N#CC1=C(N)N(c2ccc(S(N)(=O)=O)cc2)C2=C(C(=O)CCC2)C1c1c(O)ccc2ccccc12 (stereo not given) | 0 | 5 | 0 | 15 | > 100
14 | COc1cccc2c1C(=O)c1c(O)c3c(c(O)c1C2=O)C[C@@](O)(C(=O)CO)C[C@@H]3O[C@H]1C[C@H](N)[C@H](O)[C@H](C)O1 [DOXORUBICIN] | 20 | 60 | 39 | 100 | 37.5 (≈ 69 µM)
15 | N#CC1=C(N)N(c2ccc(S(N)(=O)=O)cc2)C2=C(C(=O)CCC2)C1c1ccc(Cl)cc1Cl (stereo not given) | 40 | 65 | 50 | 95 | 25 (≈ 51.1 µM)
16 | COc1cc(OC)c(C2C(C#N)=C(N)N(c3ccc(S(N)(=O)=O)cc3)C3=C2C(=O)CCC3)cc1OC (stereo not given) | 40 | 100 | 72 | 100 | 12 (≈ 23.5 µM)
17 | COc1cc(C2C(C#N)=C(N)N(c3ccc(S(N)(=O)=O)cc3)C3=C2C(=O)CCC3)ccc1O (stereo not given) | 0 | 90 | 50 | 100 | 25 (≈ 53.6 µM)
18 | N#CC1=C(N)N(c2ccc(S(N)(=O)=O)cc2)C2=C(C(=O)CCC2)C1c1ccccc1 (stereo not given) | 10 | 40 | 30 | 40 | > 100
19 | COc1ccc(C2C(C#N)=C(N)N(c3ccc(S(N)(=O)=O)cc3)C3=C2C(=O)CCC3)c2ccccc12 (stereo not given) | 10 | 30 | 10 | 90 | 70 (≈ 140 µM)
